Measured values published in ChEMBL document CHEMBL4118029, “Marine Terpenoid Diacylguanidines: Structure, Synthesis, and Biological Evaluation of Naturally Occurring Actinofide and Synthetic Analogues” (2017).

What was measured:
Hs 683 = experiment: Growth inhibition of human Hs683 cells after 72 hrs by MTT assay; assay type: functional; settings: Hs 683, 72 h
How it was run: (§1)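 Cells were grown in RPMI with 10% heat-inactivated fetal bovine serum, 4 mM glutamine, 100 μg/mL gentamicin and penicillin–streptomycin (200 units/mL and […]). They were cultured with compound for 72 h, then read by MTT colorimetric assay. GI50 is the concentration cutting growth by 50% relative to untreated control.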

MCF7 = experiment: Growth inhibition of human MCF7 cells after 72 hrs by MTT assay; assay type: functional; settings: MCF7, 72 h; how it was run: as §1
SK-MEL-28 = experiment: Growth inhibition of human SK-MEL-28 cells after 72 hrs by MTT assay; assay type: functional; settings: SK-MEL-28, 72 h; how it was run: as §1
U373 MG = experiment: Growth inhibition of human U373 cells after 72 hrs by MTT assay; assay type: functional, U-373MG ATCC; how it was run: as §1
A549 = experiment: Growth inhibition of human A549 cells after 72 hrs by MTT assay; assay type: functional; settings: A549, 72 h; how it was run: as §1
B16-F10 = experiment: Growth inhibition of mouse B16F10 cells after 72 hrs by MTT assay; assay type: functional; settings: B16-F10, 72 h; how it was run: as §1

GI50 (MCF7) [µM] | GI50 (SK-MEL-28) [µM] | GI50 (A549) [µM] | GI50 (B16-F10) [µM] | Compound | GI50 (Hs 683) [µM] | GI50 (U373 MG) [µM]
52.2 | 56.3 | 76.5 | 17.1 | CC(C)=CCC/C(C)=C/C(=O)NC(=N)N | 39.4 | 46
22 | 20.1 | 13.7 | 9.2 | CC(C)=CCC/C(C)=C/CC/C(C)=C/C(=O)NC(=N)N | 10 | 21
23.4 | 24.2 | 23.4 | 7.5 | CC(C)=CCC/C(C)=C/CC/C(C)=C/C(=O)NC(=N)NC(=O)C=C(C)C | 8.3 | 15.7
42.4 | 61.9 | 46.9 | 23.8 | CC(C)=CCC/C(C)=C/C(=O)NC(=N)NC(=O)/C=C(\C)CCC=C(C)C | 32.7 | 38.9
59.7 | > 100 | 75.6 | 21.3 | CC(C)=CC(=O)NC(=N)NC(=O)C=C(C)C | 60.3 | 45.6
> 100 | > 100 | > 100 | 92.8 | CC(C)=CC(=O)NC(=N)N | > 100 | > 100
28.1 | 60.5 | 29.4 | 9.6 | C=C1CCCC(C)(C)[C@@H]1CC/C(C)=C/C(=O)NC(=N)NC(=O)C=C(C)C | 18.1 | 28.8
41.5 | 53.4 | 37.4 | 25 | CC(C)=CCC/C(C)=C/C(=O)NC(=N)NC(=O)C=C(C)C | 31.5 | 36.2
30.3 | 42.7 | 18.5 | 5.7 | CC(C)=CCC/C(C)=C/CC/C(C)=C/C(=O)NC(=N)NC(=O)/C=C(\C)CC/C=C(\C)CCC=C(C)C | 6.8 | 9.2
4 | 3.2 | 1.7 | – | COc1cc([C@@H]2c3cc4c(cc3[C@@H](O[C@@H]3O[C@@H]5CO[C@@H](C)O[C@H]5[C@H](O)[C@H]3O)[C@H]3COC(=O)[C@H]23)OCO4)cc(OC)c1O [ETOPOSIDE] | 1.5 | 24.9
51.2 | 57.3 | 38.9 | 18.9 | CC(C)=CCC/C(C)=C/CC/C(C)=C/C(=O)NC(=N)NC(=O)/C=C(\C)CCC=C(C)C | 37.4 | 35
